# Experimental data published in ChEMBL document CHEMBL1151475, “Thiopurine drugs azathioprine and 6-mercaptopurine inhibit Mycobacterium paratuberculosis growth in vitro” (2008).
# Columns and labels:
# [1] = test system: Mycobacterium avium subsp. paratuberculosis; assay: Antituberculosis activity against Mycobacterium paratuberculosis ATCC 19698 isolated from bovine assessed as lowest drug level producing inhibition at 10^6 CFU of inoculum by MGIT 960 susceptibility test; type: functional
# Method in brief: (§1)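 M. paratuberculosis ATCC 19698 at 10^6 CFU per MGIT ParaTB tube in duplicate, drugs at final 1.0–64.0 μg/ml, 37°C in MGIT 960. Inhibition is the lowest concentration whose time to detection exceeds the 1:100 diluted-inoculum solvent control. No detectable growth means the tube never signals positive through 56 days.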
# [2] = test system: Mycobacterium avium subsp. paratuberculosis; assay: Antituberculosis activity against Mycobacterium paratuberculosis ATCC 19698 isolated from bovine assessed as lowest drug level producing inhibition at 10^6 CFU of inoculum by agar counting method; type: functional
# Method in brief: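 ATCC 19698 at 10^6 CFU was exposed to drug (1.0–64.0 μg/ml) in MGIT ParaTB medium at 37°C. Aliquots taken at 3 and 5 days were centrifuged, resuspended in PBS and declumped with glass beads. Serial dilutions were plated in quadruplicate on 7H10/OADC/mycobactin J and counted after 8 weeks. Inhibition is the lowest concentration giving a 2 log10 (99%) CFU reduction.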
# [3] = test system: Mycobacterium avium subsp. paratuberculosis; assay: Antituberculosis activity against Mycobacterium paratuberculosis ATCC 19698 isolated from bovine assessed as minimum drug level resulting in no detectable growth at 10^6 CFU of inoculum after 56 days by MGIT 960 susceptibility test; type: functional; method in brief: as §1
# [4] = test system: Mycobacterium avium subsp. paratuberculosis; assay: Antituberculosis activity against Mycobacterium paratuberculosis JTC303 isolated from bovine assessed as minimum drug level required for inhibition by MGIT 960 susceptibility test; type: functional
# Method in brief: (§2)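 10^5 to 10^6 CFU from single-cell suspensions inoculated in duplicate into MGIT ParaTB medium with supplement and egg yolk. Drugs were at final 0.5–64.0 μg/ml, with 128.0 μg/ml added for some strains. Tubes were incubated at 37°C in MGIT 960. Inhibition is the lowest concentration giving a time to detection longer than a drug-free 1:100 inoculum control. Killing is no positive signal through 56 days.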
# [5] = test system: Mycobacterium avium subsp. paratuberculosis; assay: Antituberculosis activity against Mycobacterium paratuberculosis JTC303 isolated from bovine assessed as minimum drug level required for killing after 56 days by MGIT 960 susceptibility test; type: functional; method in brief: as §2
# [6] = test system: Mycobacterium avium subsp. paratuberculosis; assay: Antituberculosis activity against Mycobacterium paratuberculosis UCF-4 isolated from Crohn's disease patient assessed as minimum drug level required for inhibition by MGIT 960 susceptibility test; type: functional; method in brief: as §2
# [7] = test system: Mycobacterium avium subsp. paratuberculosis; assay: Antituberculosis activity against Mycobacterium paratuberculosis UCF-4 isolated from Crohn's disease patient assessed as minimum drug level required for killing after 56 days by MGIT 960 susceptibility test; type: functional; method in brief: as §2
# [8] = test system: Mycobacterium avium subsp. paratuberculosis; assay: Antituberculosis activity against Mycobacterium paratuberculosis UCF-5 isolated from Crohn's disease patient assessed as minimum drug level required for inhibition by MGIT 960 susceptibility test; type: functional; method in brief: as §2
# [9] = test system: Mycobacterium avium subsp. paratuberculosis; assay: Antituberculosis activity against Mycobacterium paratuberculosis UCF-5 isolated from Crohn's disease patient assessed as minimum drug level required for killing after 56 days by MGIT 960 susceptibility test; type: functional; method in brief: as §2
# [10] = test system: Mycobacterium avium subsp. paratuberculosis; assay: Antituberculosis activity against Mycobacterium paratuberculosis UCF-7 isolated from Crohn's disease patient assessed as minimum drug level required for inhibition by MGIT 960 susceptibility test; type: functional; method in brief: as §2
# [11] = test system: Mycobacterium avium subsp. paratuberculosis; assay: Antituberculosis activity against Mycobacterium paratuberculosis UCF-7 isolated from Crohn's disease patient assessed as minimum drug level required for killing after 56 days by MGIT 960 susceptibility test; type: functional; method in brief: as §2
# [12] = test system: Mycobacterium avium subsp. paratuberculosis; assay: Antituberculosis activity against Mycobacterium paratuberculosis B213 isolated from bovine assessed as minimum drug level required for inhibition by MGIT 960 susceptibility test; type: functional; method in brief: as §2
# [13] = test system: Mycobacterium avium subsp. paratuberculosis; assay: Antituberculosis activity against Mycobacterium paratuberculosis B213 isolated from bovine assessed as minimum drug level required for killing after 56 days by MGIT 960 susceptibility test; type: functional; method in brief: as §2
# [14] = test system: Mycobacterium avium subsp. paratuberculosis; assay: Antituberculosis activity against Mycobacterium paratuberculosis B236 isolated from bovine assessed as minimum drug level required for inhibition by MGIT 960 susceptibility test; type: functional; method in brief: as §2
# [15] = test system: Mycobacterium avium subsp. paratuberculosis; assay: Antituberculosis activity against Mycobacterium paratuberculosis B236 isolated from bovine assessed as minimum drug level required for killing after 56 days by MGIT 960 susceptibility test; type: functional; method in brief: as §2
# [16] = test system: Mycobacterium avium subsp. paratuberculosis; assay: Antituberculosis activity against Mycobacterium paratuberculosis B238 isolated from bovine assessed as minimum drug level required for inhibition by MGIT 960 susceptibility test; type: functional; method in brief: as §2
# [17] = test system: Mycobacterium avium subsp. paratuberculosis; assay: Antituberculosis activity against Mycobacterium paratuberculosis B238 isolated from bovine assessed as minimum drug level required for killing after 56 days by MGIT 960 susceptibility test; type: functional; method in brief: as §2
# Mycobacterium avium [18] = assay: Antituberculosis activity against Mycobacterium avium ATCC 35712 isolated from chicken assessed as minimum drug level required for inhibition by MGIT 960 susceptibility test; type: functional; method in brief: as §2
# Mycobacterium avium [19] = assay: Antituberculosis activity against Mycobacterium avium ATCC 35712 isolated from chicken assessed as minimum drug level required for killing after 56 days by MGIT 960 susceptibility test; type: functional; method in brief: as §2
# [20] = test system: Mycobacterium avium subsp. paratuberculosis; assay: Antituberculosis activity against Mycobacterium paratuberculosis UCF-7 isolated from Crohn's disease patient assessed as colony counts at 2 ug after 12 days by MGIT 960 susceptibility test; type: functional
# [21] = test system: Mycobacterium avium subsp. paratuberculosis; assay: Antituberculosis activity against Mycobacterium paratuberculosis UCF-7 isolated from Crohn's disease patient assessed as colony counts at 4 ug after 12 days by MGIT 960 susceptibility test; type: functional
# [22] = test system: Mycobacterium avium subsp. paratuberculosis; assay: Antituberculosis activity against Mycobacterium paratuberculosis ATCC 19698 isolated from bovine assessed as viability after 5 to 8 days by standard plate count method
smiles,measurement,setting,value
O=C(O)c1cn(C2CC2)c2cc(N3CCNCC3)c(F)cc2c1=O [CIPROFLOXACIN],Activity,[1],1 µg/mL
same,Activity,[2],1 µg/mL
same,Activity,[3],32 µg/mL
same,Activity,[4],2 µg/mL
same,Activity,[5],8 µg/mL
same,Activity,[6],1 µg/mL
same,Activity,[7],4 µg/mL
same,Activity,[8],2 µg/mL
same,Activity,[9],4 µg/mL
same,Activity,[10],1 µg/mL
same,Activity,[11],4 µg/mL
same,Activity,[12],4 µg/mL
same,Activity,[13],16 µg/mL
same,Activity,[14],4 µg/mL
same,Activity,[15],16 µg/mL
same,Activity,[16],4 µg/mL
same,Activity,[17],16 µg/mL
same,Activity,Mycobacterium avium [18],16 µg/mL
same,Activity,Mycobacterium avium [19],64 µg/mL
same,log10CFU/ml,[20],1.98
same,log10CFU/ml,[21],0.76
same,log10CFU/ml,[22],1
Nc1ccc(O)c(C(=O)O)c1 [MESALAMINE],Activity,[1],>64 µg/mL
same,Activity,[2],>64 µg/mL
same,Activity,[3],>64 µg/mL
